In the library only some 3.4% were active in any assay of this set; here they are far more common.
Wee1 degr inh: human Wee1 degradation inhibition, primary screen | AID 1321 | reporter increase, % at 5 µM | 220,000 compounds, 1.2% hits | P30291 | HeLa Luc-Wee1K328M stability, luciferase luminescence; 100% = proteasome inhibitor MG132 effect;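 active means activation above the mean of all tested compounds plus 3 SD, set per screening run, cut at about 8.8% in these data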;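 further: cells exposed to compound for 20 h before luminescence read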
PHOSPHO1 inh: blocks human PHOSPHO1 phosphatase activity; recombinant PHOSPHO1, absorbance phosphatase assay; 290,000 compounds, 1.1% hits; AID 1565; inhibition, % at 13.3 µM; in the data active means inhibition above about 60%
Target sequence (Q8TCT1 whole entry, looked up): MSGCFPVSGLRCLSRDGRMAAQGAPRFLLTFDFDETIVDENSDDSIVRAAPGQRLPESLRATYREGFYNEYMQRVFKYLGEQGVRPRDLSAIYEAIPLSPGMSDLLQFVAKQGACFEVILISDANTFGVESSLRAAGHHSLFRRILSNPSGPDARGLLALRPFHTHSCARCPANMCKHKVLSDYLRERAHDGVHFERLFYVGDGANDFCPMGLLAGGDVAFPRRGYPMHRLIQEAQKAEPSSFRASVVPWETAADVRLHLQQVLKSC
HMGR II inh: E. faecalis class II HMG-CoA reductase inhibition; purified E. faecalis HMGR, NADPH absorbance 340 nm kinetic; inhibition, % at 10 µM; 190,000 compounds, 0.41% hits; AID 1066;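 active means inhibition above a set limit, the median over all tested compounds plus 3 SD, cut at about 9.5% in these data; inconclusive means no clear call, values can overlap the other calls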;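 further: enzyme runs in reverse so mevalonate oxidation gives rising NADPH absorbance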
Runt-CBFb FRET: Runt domain-CBFb interaction inhibition. Q01196+Q13951. Cerulean-Runt/Venus-CBFb FRET ratio 530/480, 1 h. inhibition, % at 20 µM. 220,000 compounds, 0.46% hits;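 active means inhibition over about 50% at 20 µM in the single-dose screen, limit read from the data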
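Measured by: fluorescence energy transfer, 422 nm excitation, 530/480 nm emission; Assay system: Cerulean-Runt domain; Medium: Tris pH 7.5 buffer with BSA; Measure: loss of energy transfer signal; Controls: 5 µM unlabeled CBFb as full-inhibition high control; Incubation: protein complex preformed 1 h, compound exposure 1 h, room temperature, dark.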
Runt-SMMHC FRET: Runt domain-CBFb-SMMHC interaction inhibition. Q01196+Q13951. Cerulean-Runt/Venus-CBFb-SMMHC FRET ratio 530/480, 1 h. inhibition, % at 20 µM. 220,000 compounds, 0.74% hits. AID 1434;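 active means mean inhibition across duplicate retests at 20 µM reaching about 50%, limit read from the data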;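 further: inhibitors lower the FRET ratio by blocking Runt binding to CBFb-SMMHC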
RanGTP-Imp inh: inhibitors of RanGTP-importin-beta interaction, primary screen, biochemical, FRET, CFP-Ran, YFP-importin-beta, homogeneous | 300,000 compounds, 1.1% hits | inhibition, % (test concentration not listed) | cell-free CFP-Ran/YFP-importin-beta FRET ratio;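 active means more than half of the replicate wells show a fall in the fluorescence ratio signal beyond about 16%, limit read from the data, passing the limit was not always enough; inconclusive means exactly half of the replicate wells pass the set limit; inactive means fewer than half of replicates pass the limit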
Hits are given with their value; . = inactive; ? = inconclusive; / = no result shown.

SMILES | Wee1 degr inh | PHOSPHO1 inh | HMGR II inh | Runt-CBFb FRET | Runt-SMMHC FRET | RanGTP-Imp inh
Cc1ccc(S(=O)(=O)Cc2nnnn2-c2ccccc2)cc1 | / | . | / | / | / | .
Cc1c(O)ccc2c(CN3CCN(C/C=C/c4ccccc4)CC3)cc(=O)oc12 | . | . | / | . | 81 | 52
COc1cc(/C=C2/S/C(=N/S(=O)(=O)c3ccccc3)NC2=O)c([N+](=O)[O-])cc1OC | . | 71 | . | . | . | .
O=C1CCC/C1=C\c1ccccc1 | . | . | . | . | . | 149
CCOC(=O)c1ccc2ncc(C(=O)OCC)c(NCCN3CCOCC3)c2c1 | / | / | / | / | / | .
Cc1ccccc1NCc1ccc(O)c2ncccc12 | . | 71 | . | . | . | .
COc1ccccc1N(CC(=O)Nc1ccc2c(c1)OCCO2)S(=O)(=O)c1ccc(C)cc1 | / | . | / | / | / | .
FC(F)(F)c1cccc(NC(=S)NNC(=S)NCc2ccccc2)c1 | . | 104 | . | . | . | .
CCOc1ccccc1/C=N/n1c(COc2ccccc2)n[nH]c1=S | / | . | / | / | / | .
COc1cc(/C=C2\CC/C(=C\c3cc(OC)c(OC)c(OC)c3)C2=O)cc(OC)c1OC | . | . | . | . | . | .
Cc1nc(S/C(=C/c2ccc(-c3cc(Cl)ccc3C)o2)C(=O)O)n[nH]1 | . | . | / | . | . | .
CN(CC(=O)Nc1cccc(F)c1)C(=O)/C=C/c1cc(Br)ccc1OC(F)F | / | / | / | / | / | .
C=CCn1c(=N)c(S(=O)(=O)c2ccc(C)c(C)c2)cc2c(=O)n3ccccc3nc21 | / | . | / | / | / | 160
CCCC(=O)Nc1cc(C)c(NC(=O)Cc2ccccc2)cn1 | . | . | . | . | . | .
COc1ccc2[nH]c3c(=O)n(CCCCC(=O)N4CCCC4)c(=S)[nH]c3c2c1 | . | 100.2 | . | . | . | .
N=c1c(S(=O)(=O)c2ccc(Cl)cc2)cc2c(=O)n3ccccc3nc2n1CCN1CCOCC1 | . | . | . | 90 | 63 | .
CCOc1ccnc2c1c(=O)n(Cc1cc(OC)cc(OC)c1)c(=O)n2C | / | . | / | / | / | .
O=C(NC(=S)N1CCCCC1c1cccnc1)c1ccc(Br)cc1 (centres undefined) | / | . | / | / | / | 33
O=C(CSc1nnc2scc(-c3ccccc3)n12)Nc1nsc(-c2ccccc2)n1 | . | 67 | . | . | . | .
COC(=O)c1c(NS(=O)(=O)c2ccc3ccccc3c2)sc2c1CCCC2 | . | 71 | . | . | . | .
CC1CCN(C(=O)COC(=O)c2cccc(NS(=O)(=O)c3ccccc3)c2)CC1 | / | / | / | / | / | .
O=C(NNC(=O)C(O)(c1ccccc1)c1ccccc1)C1CC1 | . | . | 11 | . | . | .
Cc1c2c(n3c(nc4ccccc43)c1C#N)N(Cc1cccnc1)CC2 | . | / | / | / | / | /
O=C(C1=C(O)C(=O)N(CCCN2CCOCC2)C1c1ccccn1)c1cc2ccccc2o1 (centres undefined) | . | 78.9 | . | . | . | .
COc1ccccc1CNCC(c1ccccc1)c1ccccc1 | / | . | / | / | / | .
SMILES | Wee1 degr inh | PHOSPHO1 inh | HMGR II inh | Runt-CBFb FRET | Runt-SMMHC FRET | RanGTP-Imp inh
COc1ccccc1CCc1nnc(CCC(=O)NC(C)Cc2cccnc2)o1 (centres undefined) | . | . | . | . | . | .
Cc1ccc(CN2CCCC(CO)(Cc3ccccc3C)C2)s1 (centres undefined) | 8.9 | . | . | . | . | .
CCOc1cc(CNCC(O)c2ccccc2)cc(Cl)c1OC (centres undefined) | . | 62 | . | . | . | .
CCN1CCCC1Cn1cnc2c([nH]c3ccc(OC)cc32)c1=O (centres undefined) | . | . | / | . | . | .
Cc1cc(/C=C2\SC(=S)NC2=O)c(C)n1C | . | 87.7 | . | . | . | .
CCN1C=C(C(=O)OC)C(c2cccc(OC)c2OC)C(C(=O)OC)=C1 | . | . | . | . | 86 | 126
Cc1cc(NC(=O)c2cccs2)ncc1NC(=O)C(C)C | / | . | / | / | / | .
C=CCn1c(SCc2ccc(C#N)cc2)nnc1-c1cccc(OC)c1 | . | . | . | . | . | .
CCCn1c(=S)[nH]c2ccccc2c1=O | . | . | 15.5 | . | . | .
COCCN(C(=O)CSc1n[nH]c(-c2ccccc2)n1)c1c(N)n(Cc2ccccc2)c(=O)[nH]c1=O | / | / | / | / | / | .
COc1cc(/C=N/n2c(=S)[nH]nc(C)c2=O)cc([N+](=O)[O-])c1O | . | 64 | . | . | . | .
CC(Sc1nc2ccccc2o1)C(=O)O (centres undefined) | . | 76 | . | . | . | .
Cc1cccc(NS(=O)(=O)c2ccc(C(=O)NCC3CCCO3)cc2)c1C (centres undefined) | / | 61 | / | / | / | .
Cc1ccc(C2=NNC(c3cccc(F)c3)S2)cc1 (centres undefined) | 15 | . | . | / | . | .
CCCOc1ccc(S(=O)(=O)NCc2ccc(OC)cc2)cc1 | 21.9 | . | . | . | . | .
CCOC(=O)C1=C(CSc2nc(-c3ccccc3)ccc2C#N)OC(N)=C(C#N)C1c1cccnc1 (centres undefined) | . | 80 | . | . | . | .
CCOC(=O)C1CCN(c2ccc([N+](=O)[O-])c(C(C)=O)c2)CC1 | . | . | . | . | . | .
N#C/C(=C\c1cn(CCOc2ccccc2)c2ccccc12)C(=O)NCc1ccco1 | . | . | . | . | . | .
CCOC(=O)N1CCN(c2ccc(O)cc2)CC1 | . | 62.7 | . | . | . | .
CN(CC(=O)N1CCN(Cc2ccccc2)CC1)S(=O)(=O)c1ccc(Br)cc1 | / | . | / | / | / | .
CC(C)CN(C(=O)COC(=O)CCC(=O)c1ccc(Cl)cc1)c1c(N)n(Cc2ccccc2)c(=O)[nH]c1=O | / | / | / | / | / | .
CN1CCN(NC(=O)c2cc(-c3ccc(Br)s3)nc3ccccc23)CC1 | / | . | / | / | / | ?
COc1ccc(NC(=S)NC(C)C(c2ccccc2)N2CCOCC2)cc1 (centres undefined) | . | . | . | . | . | .
Cc1cccn2c(=O)c3cc(C#N)c(=N)n(CCCN4CCOCC4)c3nc12 | . | / | / | / | / | 184.3
O=C1CC(Sc2nnc(-c3ccccc3)o2)C(=O)N1c1ccccc1 (centres undefined) | . | . | . | . | . | .
SMILES | Wee1 degr inh | PHOSPHO1 inh | HMGR II inh | Runt-CBFb FRET | Runt-SMMHC FRET | RanGTP-Imp inh
O=C(O)CCc1ccc(-c2cccs2)n1CC1CCCO1 (centres undefined) | . | . | . | . | 85.5 | 18.2
Nc1ccc(C(=O)Nc2ccco2)cc1 | . | . | . | . | . | 37
Cc1[nH]nc2c1C(CCc1ccccc1)C(C#N)=C(N)O2 (centres undefined) | / | . | 27 | . | . | .
CN(C)c1cccc(C(=O)Nc2nnc(Cc3ccccc3)s2)c1 | / | . | / | / | / | .
O=C(NCC1CCCO1)C(=O)NCC(c1ccco1)N1CCN(c2ccccc2F)CC1 (centres undefined) | . | . | . | . | . | .
CC1CC2(CCCC2)N(C(=O)c2ccccc2)Cc2ccccc21 (centres undefined) | . | . | . | . | . | .
CCOC(=O)c1c[nH]c2ccc3ccccc3c2c1=O | / | . | / | / | / | .
CC(=O)N1CCc2c(sc(NC(=O)Cc3ccccc3)c2C#N)C1 | / | . | / | / | / | .

Screening results as filed in PubChem BioAssay.
